Measured values: paper PMC5362249 (Biochemical pharmacology, 2016)
Each block holds one compound with its values, some of them ahead of it.

Assays:
Mrp4 [1] = molecular target: T1, Mrp4 (Mus musculus, UniProt E9Q236); experiment: Effect of MK571 on tissue distribution of vaginally administered TFV; assay type: in vivo
T1 sequence (E9Q236 1-1325): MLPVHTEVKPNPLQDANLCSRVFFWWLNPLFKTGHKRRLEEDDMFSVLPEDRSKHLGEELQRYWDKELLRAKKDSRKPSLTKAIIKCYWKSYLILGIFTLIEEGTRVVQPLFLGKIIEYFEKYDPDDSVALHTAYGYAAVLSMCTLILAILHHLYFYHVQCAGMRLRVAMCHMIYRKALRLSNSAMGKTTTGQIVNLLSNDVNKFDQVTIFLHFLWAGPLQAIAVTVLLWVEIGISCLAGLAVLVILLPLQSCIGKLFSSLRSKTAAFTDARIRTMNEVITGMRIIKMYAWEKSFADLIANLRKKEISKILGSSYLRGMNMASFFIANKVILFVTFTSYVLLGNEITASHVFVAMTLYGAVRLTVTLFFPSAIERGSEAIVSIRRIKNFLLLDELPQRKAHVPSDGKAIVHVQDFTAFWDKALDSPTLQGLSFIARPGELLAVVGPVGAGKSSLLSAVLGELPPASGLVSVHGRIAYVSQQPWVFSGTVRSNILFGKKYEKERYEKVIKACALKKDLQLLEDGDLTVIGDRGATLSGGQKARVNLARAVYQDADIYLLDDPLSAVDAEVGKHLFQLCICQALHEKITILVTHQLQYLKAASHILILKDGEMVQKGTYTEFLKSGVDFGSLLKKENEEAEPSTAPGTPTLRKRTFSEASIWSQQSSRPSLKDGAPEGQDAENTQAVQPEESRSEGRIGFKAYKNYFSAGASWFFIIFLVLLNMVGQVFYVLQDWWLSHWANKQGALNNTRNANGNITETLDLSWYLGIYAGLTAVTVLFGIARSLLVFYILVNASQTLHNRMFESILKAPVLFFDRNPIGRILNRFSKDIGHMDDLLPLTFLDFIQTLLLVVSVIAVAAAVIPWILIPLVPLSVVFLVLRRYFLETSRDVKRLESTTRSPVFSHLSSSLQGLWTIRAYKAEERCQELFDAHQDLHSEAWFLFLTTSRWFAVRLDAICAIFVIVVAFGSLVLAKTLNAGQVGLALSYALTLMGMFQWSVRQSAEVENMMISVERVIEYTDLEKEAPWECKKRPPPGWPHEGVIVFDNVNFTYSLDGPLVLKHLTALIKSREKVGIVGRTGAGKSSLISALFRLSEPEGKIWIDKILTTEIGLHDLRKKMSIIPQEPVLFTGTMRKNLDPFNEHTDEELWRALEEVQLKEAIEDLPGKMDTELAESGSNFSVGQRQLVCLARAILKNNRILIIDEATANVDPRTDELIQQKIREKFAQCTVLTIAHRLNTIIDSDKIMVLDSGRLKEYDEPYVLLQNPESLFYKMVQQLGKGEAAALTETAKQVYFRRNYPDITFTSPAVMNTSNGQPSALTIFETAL
Method in brief: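 Synchronized mice got IP saline or MK571 (100 μL, 7.5 mg/mL), then 20 μL vaginal gel 30 min later. Gel: 2.7% universal placebo (pH 4.4) with 3H-TFV plus unlabelled TFV, ±MK571. Ketamine/xylazine IP 5 min before gel. At 0.5 and 1 h: CVL (8 × 25 μL saline), plasma, tissues. Scintillation counting; total TFV from labelled:unlabelled ratio. 7–13 mice per point; ANOVA.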

[2] = In vitro release of TFV from gels, Franz cell apparatus; assay type: physicochemical
Method in brief: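 Gels containing TFV, with or without MK571, were placed in the donor chamber of a Franz cell with PBS in the acceptor chamber. Acceptor TFV concentration over time gave cumulative release (30 and 60 min) and Papp. Three gels per group, mean ± SD.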

Mrp4 [3] = molecular target: T1, Mrp4; experiment: Effect of MK571 on tissue distribution of IP-administered TFV; assay type: in vivo
Method in brief: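 Synchronized mice received 100 μL saline or saline containing 7.5 mg/mL MK571 IP. 15 min later they received 100 μL 3H-TFV in saline IP (0.94 × 10−5 mmol/mL, 125 μCi/mL). At 1.5 h: CVL (3 × 20 μL saline), plasma and tissues. Samples were dissolved in Solvable overnight at 50 °C, decolorized with H2O2 (50 °C, 1 h), then counted by scintillation. Two groups compared by t-test.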

Mrp4 (Abcc4) = experiment: Real-time RT-PCR of transporter mRNA in mouse tissues after exogenous hormones; assay type: in vivo; details: uterus, endocervix, and colorectum; Gapdh-normalized
Method in brief: (§1)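 Tissues were taken from naturally cycling mice at estrus or diestrus (vaginal cytology staging) and from PMSG- or Depo-Provera-synchronized mice, 3–5 mice each. Real-time RT-PCR transporter mRNA was normalized to Gapdh by the 2−ΔCt method; Student's t-test between stages.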

P-gp (Abcb1a/1b) protein = assay type: in vivo, mouse; details: endocervix, ectocervix, vagina
Method in brief: (§2)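 Tissues came from natural estrus and diestrus mice (staged by vaginal cytology) and synchronized mice (estrus 24 h after PMSG; diestrus 7 days after first Depo-Provera), at least 3 mice each. Primary antibody dilutions: P-gp 1:15, Bcrp 1:25, Mrp4 1:15, overnight at 4 °C. Then biotinylated secondary (1:200, 30 min RT), ABC 30 min, AEC, hematoxylin. Non-immune IgG as negative control.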

P-gp (Abcb1b) = experiment: Real-time RT-PCR of transporter mRNA in mouse tissues after exogenous hormones; assay type: in vivo; details: uterus and ectocervix; Gapdh-normalized
Method in brief: as §1

Bcrp (Abcg2) = experiment: as above; assay type: in vivo; details: uterus; Gapdh-normalized
Method in brief: as §1

Mrp4 protein = assay type: in vivo, mouse; details: endocervix, ectocervix, and vagina; vs natural estrous cycle
Method in brief: as §2

Bcrp protein = assay type: in vivo, mouse; details: compared to the natural estrous stages
Method in brief: as §2

P-gp (Abcb1a) = experiment: Real-time RT-PCR of transporter mRNA in mouse tissues after exogenous hormones; assay type: in vivo; details: uterus and endocervix; Gapdh-normalized
Method in brief: as §1

[4] = test system: NRs for mineralocorticoids; details: cited from earlier work
NRs for estrogen = details: cited from earlier work
[5] = molecular target: glucocorticoid receptor (GR); details: agonist; approximate; cited from earlier work
[6] = MK571 incorporated into TFV gel vs control, 0.5 h post gel
[7] = MK571 incorporated into TFV gel vs control, 1.0 h

- TFV concentration in CVL and endocervix (Mrp4 [1]; [6]): remained unchanged
- TFV concentration in mouse vaginal tissue (Mrp4 [1]; [6]): significantly higher
- TFV CVL concentration (Mrp4 [1]; [7]): significantly decreased
- TFV concentration in plasma and uterus (Mrp4 [1]; [7]): remained unchanged
- TFV concentration in the colorectum (Mrp4 [1]; [7]): significantly increased
- decrease in TFV concentration in endocervix, ectocervix, and vagina (Mrp4 [1]; [7]): not statistically significant
- permeability coefficient Papp of TFV, gel with vs without MK571 ([2]; Franz cell apparatus, acceptor chamber): almost identical
- impact of MK571 incorporation into the gel on in vitro release profile of TFV ([2]; vs gel containing TFV alone, Franz cell, PBS acceptor): did not have any impact
- TFV concentration in CVL and vagina (Mrp4 [3]; MK571 IP 15 min before IP TFV, 1.5 h post-TFV, p = 0.04): increased
- TFV colorectum/plasma ratio (Mrp4 [3]; MK571 IP co-administration, IP TFV, 1.5 h, p = 0.006): significantly increased
- TFV vagina/plasma ratio (Mrp4 [3]; MK571 IP co-administration, IP TFV, 1.5 h, p = 0.03): significantly increased
Compound: CN(C)C(=O)CCSC(SCCC(=O)O)c1cccc(/C=C/c2ccc3ccc(Cl)cc3n2)c1 (stereo not drawn) [MK571]
- TFV concentrations in plasma, uterus, and colorectum (Mrp4 [1]; MK571 IP solution 30 min before vaginal TFV gel vs TFV gel only): only slightly increased or remained unchanged
- TFV concentration in plasma, uterus, ectocervix, and colorectum (Mrp4 [1]; [6]): slightly, but not significantly, increased

Compound: PMSG: exogenous hormone known to stimulate estrogen levels, used to synchronize mice into estrus
- Mrp4 mRNA level compared to either stage of the natural cycle (Mrp4 (Abcc4)): significantly altered
- P-gp protein abundance or localization compared to natural estrous cycle (P-gp (Abcb1a/1b) protein): did not exert an obvious effect
- Abcb1b mRNA level compared to either stage of the natural cycle (P-gp (Abcb1b)): significantly altered
- Bcrp mRNA level compared to either stage of the natural cycle (Bcrp (Abcg2)): significantly altered
- epithelial and stromal abundance of Mrp4 protein (Mrp4 protein): decreased
- Bcrp protein density in vaginal epithelium (Bcrp protein): appeared to decrease
- Abcb1a mRNA level compared to either stage of the natural cycle (P-gp (Abcb1a)): significantly altered

Compound: C[C@H](Cn1cnc2c(N)ncnc21)OCP(=O)(O)O [TFV, tenofovir]
- TFV distribution compared to its plasma concentration (Mrp4 [3]; after IP administration, 1.5 h): preferentially distributed into cervicovaginal tissues and fluid

Compound: CC(=O)O[C@]1(C(C)=O)CC[C@H]2[C@@H]3C[C@H](C)C4=CC(=O)CC[C@]4(C)[C@H]3CC[C@@]21C [MPA, medroxyprogesterone acetate]
- binding to nuclear receptor [4]: does not bind significantly
- binding to nuclear receptor (NRs for estrogen): does not bind significantly
- EC50 [5]: ~0.01 µM
